Source: ChEMBL document CHEMBL1938279, “Synthesis and evaluation of macrocyclic diarylether heptanoid natural products and their analogs” (Bioorg Med Chem Lett, 2012)
Blank lines part the entries; values can stand above or below the compound they belong to. Active and inactive are the calls of the source. No cut-off for these calls is given here.

How the values were obtained:
[1] = Inhibition of NF-kappaB activation in human TNFalpha-stimulated A549 cells preincubated for 2 hrs before TNFalpha challenge measured after 7 hrs post stimulation by luciferase reporter gene assay; type: cell-based
In short: (§1)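 Stable κB-luciferase-expressing A549 cells; NF-κB transcription activity read as luciferase signal; single concentration of 20 μM and dose-response experiments.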

Hs 766 [2] = assay: Potentiation of gemcitabine-induced cytotoxicity against human Hs766T cells assessed as cell growth inhibition at 20 uM after 5 days by alamar blue assay; type: functional, cell-based
In short: (§2)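 Hs 766T and PANC-1 pancreatic tumour cells given test agent alone or combined with gemcitabine; growth inhibition measured; data representative of three independent experiments, mean ± SD.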

PANC-1 [3] = assay: Potentiation of gemcitabine-induced cytotoxicity against human PANC1 cells assessed as cell growth inhibition at 20 uM after 5 days by alamar blue assay; type: functional, cell-based; in short: as §2
HEK293 [4] = assay: Inhibition of TNFalpha-stimulated IkappaBalpha protein expression in HEK293 cells at 50 uM after 120 mins by Western blot analysis; type: functional, cell-based; conditions: Homo sapiens
In short: (§3)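 HEK 293 cells stimulated with TNF-α with or without test agent; IκBα protein levels assessed by Western blotting at set times after stimulation.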

HEK293 [5] = assay: Inhibition of TNFalpha-stimulated IkappaBalpha protein expression in HEK293 cells at 50 uM after 60 mins by Western blot analysis; type: functional, cell-based; conditions: Homo sapiens; in short: as §3
PANC-1 [6] = assay: Growth inhibition of human PANC1 cells at 20 uM after 5 days by alamar blue assay; type: functional, cell-based; in short: as §2
PANC-1 [7] = assay: Potentiation of gemcitabine-induced induction of apoptosis in human PANC1 cells assessed as activation of caspase 3/7 after 48 hrs by caspase-Glo 3 assay; type: functional, cell-based
In short: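 PANC-1 cells treated with test agent alone or combined with gemcitabine; caspase 3/7 activity read after 48 hr as apoptosis marker; representative of two independent experiments, mean ± SD.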

Hs 766 [8] = assay: Growth inhibition of human Hs766T cells at 20 uM after 5 days by alamar blue assay; type: functional, cell-based; in short: as §2
HEK293 [9] = assay: Inhibition of TNFalpha-stimulated IkappaBalpha protein expression in HEK293 cells at 50 uM after 30 mins by Western blot analysis; type: functional, cell-based; conditions: Homo sapiens; in short: as §3
A549 = assay: Inhibition of NF-kappaB activation in human TNFalpha-stimulated A549 cells at 20 uM preincubated for 2 hrs before TNFalpha challenge measured after 7 hrs post stimulation by luciferase reporter gene assay; type: cell-based; in short: as §1

SMILES: COc1ccc2cc1Oc1cc(ccc1OC)CCC(=O)CCCC2
IC50 [1]: 14.3 µM | growth inhibition (GI) (Hs 766 [2]): Active | growth inhibition (GI) (PANC-1 [3]): Active | inhibition (HEK293 [4]): Active | inhibition (HEK293 [5]): Active | growth inhibition (GI) (PANC-1 [6]): inactive | Activity (PANC-1 [7]): Active | growth inhibition (GI) (Hs 766 [8]): inactive | inhibition (HEK293 [9]): Active | inhibition (A549): Active

SMILES: COc1cc(/C=C/C(=O)CC(=O)/C=C/c2ccc(O)c(OC)c2)ccc1O [CURCUMIN]
IC50 [1]: 20.3 µM

SMILES: COc1cc2ccc1Oc1cc(ccc1OC)CCC(O)CCCC2 (centres undefined) [PLATYCARYNOL]
IC50 [1]: 36.4 µM

The remaining lines, values ahead:

IC50 [1]: 4.7 µM
SMILES: C=C1C(=O)O[C@@H]2C3O[C@]3(C)CC/C=C(\C)CC[C@@H]12 (some centres undefined)

IC50 [1]: 65.2 µM
SMILES: COc1ccc2c(c1OC)C(=O)O[C@@H]2[C@H]1c2c(cc3c(c2OC)OCO3)CCN1C [NOSCAPINE]
